Data published in ChEMBL document CHEMBL1144443, “Novel 3D pharmacophore of alpha-MSH/gamma-MSH hybrids leads to selective human MC1R and MC3R analogues” (J Med Chem, 2005).
pEC50, pIC50: −log10 of the molar value. Where a SMILES comes first, the peptide text is derived from it. [ ]: non-standard residue; d: D form. d2Nal = N[C@H](Cc1ccc2ccccc2c1)C(=O)O; Nle = CCCC[C@H](N)C(=O)O

What was measured:
Melanocortin receptor 3 [1] = target: T1, Melanocortin receptor 3 (Homo sapiens, UniProt P41968); type: cell-based, HEK293
Melanocortin receptor 5 [2] = target: T2, Melanocortin receptor 5 (Homo sapiens, UniProt P33032); type: cell-based, HEK293
Melanocortin receptor 3 [3] = target: T1, Melanocortin receptor 3; assay: Effective concentration for intracellular cAMP accumulation in human melanocortin 3 receptor expressing HEK 293 cells; (N = 4); type: functional, cell-based, HEK293
How it was run: (§1)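 HEK293 cells transfected with human MCRs, grown in MEM with 10% FBS, seeded 48 h before at 100 000 cells/well. Stopped with ice-cold Tris/EDTA, boiled 15 min, centrifuged; cAMP in supernatant measured by competitive binding kit. EC50 and maximal response by nonlinear least-squares fit.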

Melanocortin receptor 5 [4] = target: T2, Melanocortin receptor 5; assay: Effective concentration for intracellular cAMP accumulation in human melanocortin 5 receptor expressing HEK 293 cells; (N = 4); type: functional, cell-based, HEK293; how it was run: as §1
Melanocortin receptor 4 [5] = target: T3, Melanocortin receptor 4 (Homo sapiens, UniProt P32245); assay: Effective concentration for intracellular cAMP accumulation in human melanocortin 4 receptor expressing HEK 293 cells; (N = 4); type: functional, cell-based, HEK293
Melanocortin receptor 4 [6] = target: T3, Melanocortin receptor 4; type: cell-based, HEK293
Melanocortin receptor 4 [7] = target: T3, Melanocortin receptor 4; conditions: HEK293
[8] = target: T4, Melanocyte-stimulating hormone receptor (Homo sapiens, UniProt Q01726); assay: Maximal effect on human melanocortin 1 receptor expressing HEK 293 cells; type: functional, cell-based; conditions: HEK293; how it was run: as §1
Target sequence in this assay (Q01726 whole entry, looked up): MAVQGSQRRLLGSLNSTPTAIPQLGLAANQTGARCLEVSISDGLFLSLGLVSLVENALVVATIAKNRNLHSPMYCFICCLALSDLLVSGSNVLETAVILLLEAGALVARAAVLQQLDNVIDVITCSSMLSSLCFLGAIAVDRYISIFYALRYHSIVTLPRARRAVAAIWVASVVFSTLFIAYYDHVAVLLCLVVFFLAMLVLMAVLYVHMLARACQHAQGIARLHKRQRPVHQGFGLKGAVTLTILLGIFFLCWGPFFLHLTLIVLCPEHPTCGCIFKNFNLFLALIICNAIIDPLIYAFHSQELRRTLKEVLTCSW

Melanocortin receptor 5 [9] = target: T2, Melanocortin receptor 5; assay: Maximal effect on human melanocortin 5 receptor expressing HEK 293 cells; type: functional, cell-based; conditions: HEK293; how it was run: as §1
Melanocortin receptor 3 [10] = target: T1, Melanocortin receptor 3; assay: Maximal effect on human melanocortin 3 receptor expressing HEK 293 cells; type: functional, cell-based; conditions: HEK293; how it was run: as §1
[11] = target: T4, Melanocyte-stimulating hormone receptor; assay: Effective concentration for intracellular cAMP accumulation in human melanocortin 1 receptor expressing HEK 293 cells; (N = 4); type: functional, cell-based, HEK293; how it was run: as §1
Target sequence in this assay (Q01726 whole entry): as the sequence (Q01726 whole entry, looked up) above

[12] = target: T4, Melanocyte-stimulating hormone receptor; type: cell-based, HEK293
Target sequence in this assay (Q01726 whole entry): as the sequence (Q01726 whole entry, looked up) above

Melanocortin receptor 5 [13] = target: T2, Melanocortin receptor 5; assay: Effective concentration for intracellular cAMP accumulation in human melanocortin 5 receptor expressing HEK 293 cells; (N = 4), No activity; type: functional, cell-based; conditions: hek293
How it was run: as §1, with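 “cells/well. Preincubated 1 min at 37 °C in EBSS with IBMX, then exposed 3 min at 37 °C to peptide (10^-10 to 10^-5 M).” for “cells/well.”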

T1 sequence (P41968 whole entry): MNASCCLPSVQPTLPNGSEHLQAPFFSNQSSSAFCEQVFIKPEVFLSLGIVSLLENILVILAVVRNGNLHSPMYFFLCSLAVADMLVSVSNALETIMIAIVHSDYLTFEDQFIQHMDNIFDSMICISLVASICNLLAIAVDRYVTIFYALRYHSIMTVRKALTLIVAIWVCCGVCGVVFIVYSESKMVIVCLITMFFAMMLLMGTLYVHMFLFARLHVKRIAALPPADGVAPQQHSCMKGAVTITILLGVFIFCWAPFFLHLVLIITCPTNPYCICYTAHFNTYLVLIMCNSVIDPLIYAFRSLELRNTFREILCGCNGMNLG
T3 sequence (P32245 whole entry): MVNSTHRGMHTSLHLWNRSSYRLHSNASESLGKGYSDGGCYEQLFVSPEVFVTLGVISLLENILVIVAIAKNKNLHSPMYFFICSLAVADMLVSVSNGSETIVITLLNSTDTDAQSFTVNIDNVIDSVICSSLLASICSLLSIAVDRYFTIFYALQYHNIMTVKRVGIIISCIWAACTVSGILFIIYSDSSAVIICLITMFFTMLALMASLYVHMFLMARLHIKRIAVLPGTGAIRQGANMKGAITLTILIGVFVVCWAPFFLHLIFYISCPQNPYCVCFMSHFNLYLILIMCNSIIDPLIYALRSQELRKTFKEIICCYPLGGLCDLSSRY
T2 sequence (P33032 whole entry): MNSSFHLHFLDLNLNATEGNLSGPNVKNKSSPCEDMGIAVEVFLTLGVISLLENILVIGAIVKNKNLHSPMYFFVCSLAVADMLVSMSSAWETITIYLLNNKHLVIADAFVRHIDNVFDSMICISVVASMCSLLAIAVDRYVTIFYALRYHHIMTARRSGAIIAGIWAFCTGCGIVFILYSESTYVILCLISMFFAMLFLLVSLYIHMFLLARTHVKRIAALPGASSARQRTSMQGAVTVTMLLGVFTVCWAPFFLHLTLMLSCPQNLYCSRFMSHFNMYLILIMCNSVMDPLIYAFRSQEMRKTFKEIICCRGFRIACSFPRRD

Row | Compound | pIC50 (Melanocortin receptor 3 [1]) | pIC50 (Melanocortin receptor 5 [2]) | pEC50 (Melanocortin receptor 3 [3]) | pEC50 (Melanocortin receptor 5 [4]) | pEC50 (Melanocortin receptor 4 [5]) | pIC50 (Melanocortin receptor 4 [6]) | pEC50 [11] | pIC50 [12] | other results
1 | CCCC[C@H](NC(=O)[C@@H](NC(=O)[C@@H](N)Cc1ccc(O)cc1)C(C)C)C(=O)NCC(=O)N1CCC[C@H]1C(=O)N[C@@H](Cc1ccccc1)C(=O)N[C@@H](CCCN=C(N)N)C(=O)N[C@H](Cc1ccc2ccccc2c1)C(=O)N[C@@H](CC(=O)O)C(=O)N[C@@H](CCCN=C(N)N)C(=O)N[C@@H](Cc1ccccc1)C(=O)NCC(N)=O | 7.49 | 6.19 | 7.89 | 6.60 | – | – | – | – | –
2 | CCCC[C@H](NC(=O)[C@@H](NC(=O)[C@@H](N)Cc1ccc(O)cc1)C(C)C)C(=O)NCC(=O)N[C@H](Cc1ccc2ccccc2c1)C(=O)N[C@@H](Cc1ccccc1)C(=O)N[C@@H](CCCN=C(N)N)C(=O)N[C@@H](Cc1c[nH]c2ccccc12)C(=O)N[C@@H](CC(=O)O)C(=O)N[C@@H](CCCN=C(N)N)C(=O)N[C@@H](Cc1ccccc1)C(=O)NCC(N)=O | – | – | – | – | – | – | – | – | pIC50 (Melanocortin receptor 3 [1]; hek293): 5.52; pIC50 (Melanocortin receptor 5 [2]; hek293): 6.00; pEC50 (Melanocortin receptor 4 [5]; hek293): < 5.00; pIC50 (Melanocortin receptor 4 [6]; hek293): 5.70; pEC50 (Melanocortin receptor 3 [3]; hek293): < 5.00; pEC50 (Melanocortin receptor 5 [4]; hek293): 6.06
3 | CCCC[C@H](NC(=O)[C@@H](NC(=O)[C@@H](N)Cc1ccc(O)cc1)C(C)C)C(=O)NCC(=O)N[C@@H](Cc1c[nH]cn1)C(=O)N[C@H](Cc1ccccc1)C(=O)N[C@@H](CCCN=C(N)N)C(=O)N[C@H](Cc1c[nH]c2ccccc12)C(=O)N[C@@H](CC(=O)O)C(=O)N[C@@H](CCCN=C(N)N)C(=O)N[C@@H](Cc1ccccc1)C(=O)NCC(N)=O | – | – | – | – | 7.54 | 7.77 | – | – | –
4 | CCCC[C@H](NC(=O)[C@@H](NC(=O)[C@@H](N)Cc1ccc(O)cc1)C(C)C)C(=O)NCC(=O)N[C@@H](Cc1c[nH]cn1)C(=O)N[C@@H](Cc1ccccc1)C(=O)N[C@@H](CCCN=C(N)N)C(=O)N[C@@H](Cc1c[nH]c2ccccc12)C(=O)N[C@@H](CC(=O)O)C(=O)N[C@@H](CCCN=C(N)N)C(=O)N[C@@H](Cc1ccccc1)C(=O)NCC(=O)O | – | – | – | – | – | – | – | – | Maximal effect (Melanocortin receptor 4 [7]): 100%
5 | CCCC[C@H](NC(=O)[C@@H](NC(=O)[C@@H](N)Cc1ccc(O)cc1)C(C)C)C(=O)NCC(=O)N1CCC[C@H]1C(=O)N[C@@H](Cc1ccccc1)C(=O)N[C@@H](CCCN=C(N)N)C(=O)N[C@H](Cc1ccc2ccccc2c1)C(=O)N[C@@H](CC(=O)O)C(=O)N[C@@H](CCCN=C(N)N)C(=O)N[C@@H](Cc1ccccc1)C(=O)NCC(=O)O | – | – | – | – | – | – | – | – | Maximal effect [8]: 120%; Maximal effect (Melanocortin receptor 5 [9]): 46%; Maximal effect (Melanocortin receptor 4 [7]): 14%; Maximal effect (Melanocortin receptor 3 [10]): 28%
6 | CCCC[C@H](NC(=O)[C@@H](NC(=O)[C@@H](N)Cc1ccc(O)cc1)C(C)C)C(=O)NCC(=O)N[C@@H](Cc1c[nH]cn1)C(=O)N[C@H](Cc1ccccc1)C(=O)N[C@@H](CCCN=C(N)N)C(=O)N[C@H](Cc1ccc2ccccc2c1)C(=O)N[C@@H](CC(=O)O)C(=O)N[C@@H](CCCN=C(N)N)C(=O)N[C@@H](Cc1ccccc1)C(=O)NCC(N)=O | 8.22 | 8.30 | – | 6.70 | 7.44 | 8.22 | 8.70 | 9.15 | –
7 | CCCC[C@H](NC(=O)[C@@H](NC(=O)[C@@H](N)Cc1ccc(O)cc1)C(C)C)C(=O)NCC(=O)N1CCC[C@H]1C(=O)N[C@H](Cc1ccc2ccccc2c1)C(=O)N[C@@H](CCCN=C(N)N)C(=O)N[C@H](Cc1ccc2ccccc2c1)C(=O)N[C@@H](CC(=O)O)C(=O)N[C@@H](CCCN=C(N)N)C(=O)N[C@@H](Cc1ccccc1)C(=O)NCC(N)=O | 8.52 | 8.70 | 7.96 | – | 8.48 | 8.40 | 8.70 | 8.70 | EC50 (Melanocortin receptor 5 [13]): Not Active
8 | CCCC[C@H](NC(=O)[C@@H](NC(=O)[C@@H](N)Cc1ccc(O)cc1)C(C)C)C(=O)NCC(=O)N[C@@H](Cc1c[nH]cn1)C(=O)N[C@@H](Cc1ccccc1)C(=O)N[C@@H](CCCN=C(N)N)C(=O)N[C@@H](Cc1c[nH]c2ccccc12)C(=O)N[C@@H](CC(=O)O)C(=O)N[C@@H](CCCN=C(N)N)C(=O)N[C@@H](Cc1ccccc1)C(=O)NCC(N)=O | – | – | – | – | – | 7.19 | – | – | –
9 | CCCC[C@H](NC(=O)[C@@H](NC(=O)[C@@H](N)Cc1ccc(O)cc1)C(C)C)C(=O)NCC(=O)N[C@@H](Cc1cnc[nH]1)C(=O)N[C@H](Cc1ccc2ccccc2c1)C(=O)N[C@@H](CCCNC(=N)N)C(=O)N[C@H](Cc1ccccc1)C(=O)N[C@@H](CC(=O)O)C(=O)N[C@@H](CCCNC(=N)N)C(=O)N[C@@H](Cc1ccccc1)C(=O)NCC(N)=O (H-YV[Nle]GH[d2Nal]R[dF]DRFG-NH2) | 8.22 | 8.48 | 6.02 | 6.31 | 5.57 | 7.70 | 8.82 | 9.80 | –
